KCNK9 inh = blocks the human KCNK9 two-pore domain potassium channel. B-score at 10 µM. AID 488922. HEK293 KCNK9, FluxOR thallium flux fluorescence; active compounds read low. 310,000 tested, 1.2% active;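 active = ratio B-score over 3 SD below the library mean, with starting fluorescence within 5 SD of its mean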;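 also: negative B-score means less thallium flux so channel inhibition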
Target sequence (Q9NPC2 whole entry, looked up, the tested form may be a part): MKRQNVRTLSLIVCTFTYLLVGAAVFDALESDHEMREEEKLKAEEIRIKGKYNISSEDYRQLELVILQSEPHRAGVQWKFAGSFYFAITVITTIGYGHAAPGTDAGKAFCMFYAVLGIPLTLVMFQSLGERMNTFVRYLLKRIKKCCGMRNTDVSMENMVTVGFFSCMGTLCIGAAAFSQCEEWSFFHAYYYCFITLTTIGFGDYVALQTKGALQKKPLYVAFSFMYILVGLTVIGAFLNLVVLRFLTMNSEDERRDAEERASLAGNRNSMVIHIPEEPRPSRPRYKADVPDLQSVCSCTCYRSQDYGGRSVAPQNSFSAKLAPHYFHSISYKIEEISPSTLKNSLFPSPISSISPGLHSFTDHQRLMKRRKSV
KCNQ1 pot = potentiates or activates the human KCNQ1 potassium channel; P51787; CHO-K1 KCNQ1, thallium flux FluxOR fluorescence; active compounds read high; B-score at 10 µM; 310,000 tested, 0.35% active; AID 2648;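 active = fluorescence ratio B-score, a plate-corrected score, at least three library SD, with initial intensity B-score within 5 SD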
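Assay system: CHO-K1 cells stably expressing KCNQ1. Medium: assay buffer for compound exposure, DMSO matched across wells. Timing: 37 °C overnight plating, 90-min dark dye load, 20-min compound pretreatment. Signal: kinetic FluxOR fluorescence, 10 s baseline plus 110 s post-stimulus.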
KCNK3 inh = human KCNK3 channel inhibition, primary screen. O14649. CHO-KCNK3 thallium flux, FluxOR fluorescence; active compounds read low. B-score at 10 µM. 340,000 tested, 0.84% active. AID 602410;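 active = B-score under library mean minus 4 SD, starting fluorescence ratio at most library mean plus 5 SD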;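 also: more negative B-score means stronger inhibition of thallium flux through KCNK3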
hERG rescue = shields human hERG channel from block by proarrhythmic agents; Q12809; CHO-hERG, FluxOR thallium flux, dofetilide IC70 present; activation (rescue from dofetilide block), less the hit threshold, % at 10 µM; 310,000 tested, 0.51% active; AID 1511;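 active = activation above the mean of controls blocked by dofetilide plus 5 SD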;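 also: thallium influx through hERG after potassium depolarization seen as dye fluorescence rise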
KCNQ1 inh = human KCNQ1 channel inhibition; 310,000 tested, 1.3% active; CHO-K1 KCNQ1, FluxOR thallium flux fluorescence; active compounds read high; B-score at 10 µM;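 active = compounds whose thallium flux B-score, printed positive for inhibition, exceeds three library SD while starting fluorescence stays within three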;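 also: channel opened by potassium depolarization with thallium stimulus after 20 min compound exposure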
Cl transport mod = modulates chloride dependent transport by human KCC2; 190,000 tested, 2.2% active; KCC2 cells, thallium flux FluoZin-2 fluorescence; Q9H2X9; B-score of Tl+ flux slope (higher = more flux/activation; lower = inhibition) at 10 µM; AID 1456;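 active = thallium flux slope and its plate-corrected score both differing from the plate sample mean at a set confidence after two filtering rounds, in either direction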;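 also: slope of fluorescence scaled to starting intensity during 10 to 20 s after thallium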
Starred values were filed as active, the others as inactive; i = inactive; nt = not tested or not shown. Rows were chosen to be rich in hits. Some 4.1% of all compounds tested hit in one or more screens of this group.

SMILES	KCNK9 inh	KCNQ1 pot	KCNK3 inh	hERG rescue	KCNQ1 inh	Cl transport mod
O=[N+]([O-])C(/C=C(\Cl)[N+](=O)[O-])=C(N1CCCCC1)N1CCCCC1	i	i	i	-4	i	0.7
Cc1cc(Cl)c(S(=O)(=O)N2CCN(c3ccc(F)cc3)CC2)cc1OCC(N)=O	i	i	i	6.0*	i	1.6
CCOC1=C/C(=C/c2c(N)n3nc(-c4ccccc4)sc3nc2=O)C=CC1=O	i	i	i	-15	10*	-1.8
CC1(C)CC2CC(C)(CN2C(=S)NC(=O)c2ccccc2Cl)C1 (centres undefined)	i	27*	i	39*	i	55*
O=C(Nc1cc(Oc2ccc(Cl)cc2)cc([N+](=O)[O-])c1)c1ccco1	-7*	i	i	-11	i	0.34
O=C(CSc1nc(C(F)(F)F)cc(=O)[nH]1)N1CCC(Cc2ccccc2)CC1	i	i	i	-19	6*	nt
CCC/C=C(\CCC)C(NC(=O)c1ccc(C(F)(F)F)cc1)c1ccccc1 (centres undefined)	i	i	nt	-12	6*	nt
c1csc(-c2nc3c4ccccc4c4ccccc4c3[nH]2)c1	i	i	-10*	-6	i	0.12
CCOC(=O)c1cccc(NC(=O)C2CCN(S(=O)(=O)c3cccs3)CC2)c1	i	i	i	-13	i	nt
O=[N+]([O-])c1cccc(/C=N/Nc2nc(N3CCOCC3)nc(N3CCOCC3)n2)c1	i	i	i	-9	i	-0.25
CCN(CC)CCCNc1nc2cc(OC)c(OC)cc2c2nc(-c3cccnc3)nn12	i	i	i	-7	11*	-0.52
O=C(Nc1ccc2c(c1)CCCN2C(=O)c1ccco1)c1cc([N+](=O)[O-])ccc1Cl	i	i	i	-10	i	nt
C=CCN(C(=O)C1CSC2(C)CCC(=O)N12)c1nc(-c2ccccc2)cs1 (centres undefined)	i	i	i	-5	6*	nt
Cc1ccc(C2=NN(C(=O)CCCC(=O)O)C(c3ccc4c(c3)OCO4)C2)cc1 (centres undefined)	i	i	i	5.5*	i	nt
O=c1c2cc(Cl)ccc2nc(-c2ccc([N+](=O)[O-])cc2)n1O	i	13*	i	21*	i	49*
CC12CCC(C/C1=N/NC(=O)Nc1ccccc1)C2(C)C (centres undefined)	i	i	i	-8	i	0.16
O=C(NC(=S)Nc1ncc(Br)cc1Br)c1cncc(Br)c1	i	i	i	-6	i	3.5
Cc1ccc(-n2nc3c(N4CCC(C(=O)NCc5ccccc5C)CC4)nnc(C)c3c2C)cc1	i	i	i	-9	7*	nt
Clc1ccc(C2=C3CCCCn4c(-c5ccccc5)c[n+](c43)C2)cc1	i	i	i	-23	7*	1.1
COc1cccc(C(=O)Nc2cc(C)c3c(=O)oc4ccccc4c3n2)c1	-11*	i	-10*	-7	i	0.76
O=[N+]([O-])c1c(Nc2ccccn2)cc(Cl)c2nonc12	-6.9*	i	i	-12	11*	-1.9
COc1cc(OC)cc(-c2c(-c3cccs3)c3cc(-c4cnc(OC)nc4)ccc3n2C)c1	nt	nt	i	nt	nt	nt
CCOC(=O)Cc1csc(NC(=O)CC(C)(C)CC(=O)O)n1	i	i	i	-5	i	-0.049
CCCc1c(C)nc2c(OC)cccc2c1SCC(=O)O	i	i	i	4.7*	i	0.0065
Cc1cc(=O)oc2c(C)c(OCC(=O)N3CCN(c4cccc(Cl)c4)CC3)ccc12	i	i	i	-12	i	nt
SMILES	KCNK9 inh	KCNQ1 pot	KCNK3 inh	hERG rescue	KCNQ1 inh	Cl transport mod
COc1ccc(C(c2c(NC(=O)c3ccco3)sc(C)c2C)N2CCOCC2)cc1 (centres undefined)	nt	nt	-11*	nt	nt	nt
CCCc1ccc(C2C3=C(CC(C)(C)CC3=O)NC3=C2C(=O)c2ccccc23)cc1 (centres undefined)	i	i	i	-9	9*	0.11
CCCCNc1c(-c2ccc(SC(C)CC)c(OC)c2)nc2ccc(Cl)cn12 (centres undefined)	nt	nt	i	nt	nt	nt
CCOc1ccc(-c2c(C(=O)N/N=C/c3cccc(Br)c3)nnn2-c2nonc2N)cc1	i	i	i	-7	i	nt
Cn1nc(-c2ccc(Cl)cc2)c2cc(C(=O)N3CCN(c4ccccn4)CC3)sc21	i	i	-13*	-6	i	nt
O=C1c2ccccc2C(=O)N1CCOc1ccccc1	i	i	i	-13	i	-0.42
CCOC(=O)c1cc(NC(=O)Nc2ccccc2Cl)c(C)nc1C	i	i	i	-12	i	-0.052
Cc1cc(C)c2c(=N)c3ccccc3n(CCCCCCCCn3c4ccccc4c(=N)c4c(C)cc(C)nc43)c2n1	nt	nt	-10*	nt	nt	nt
CN(C)S(=O)(=O)n1cc(/C=C(\NC(=O)c2ccccc2F)C(=O)NCCCn2ccnc2)c2ccccc21	i	i	i	-24	i	nt
Cc1ccc(C)c(N2CCN(C(=O)c3cc4sccc4n3C)CC2)c1	i	i	i	-15	i	-0.2
O=C(NCc1ccc2c(c1)OCO2)c1cccc(Cl)c1	i	i	i	-1	i	0.94
COc1ccc(-c2nnc(NC(=O)c3ccc(S(=O)(=O)N4COCC4(C)C)cc3)o2)cc1	i	i	i	-3	i	8.2*
COCCN(CCOC)Cc1c(O)ccc2c1O/C(=C\c1ccc(C)o1)C2=O	i	i	i	-22	9*	nt
CCN(CC)c1ccc(CNc2nc3ccccc3n2CCN2CCCCC2)cc1	i	i	i	-18	7*	-0.61
CCOc1ccc(-c2cc(C(=O)OC)[nH]n2)cc1	i	i	i	9.4*	i	0.9
C/C(N)=C(/C#N)C(=O)CSc1nnc(Nc2cccc(C)c2C)s1	i	i	i	-20	i	-2.4
O=c1cc(-c2c(F)c(F)c(F)c(F)c2F)oc2ccccc12	i	24*	i	19*	i	-0.76
CSc1nnc(N2C(=O)C(O)=C(C(=O)c3ccco3)C2c2ccc(F)cc2)s1 (centres undefined)	i	i	i	-13	10*	nt
Cc1ccc(NC(=S)Nc2ccc(S(=O)(=O)Nc3ncccn3)cc2)cc1Cl	i	i	nt	-14	10*	0.24
CCN1CCN(C(=O)c2cc(=O)c3cc(C)ccc3o2)CC1	i	i	i	-1	i	nt
Cc1ccc(C)c(S(=O)(=O)NCc2ccc(C(=O)N3CCN(C)CC3)cc2)c1	i	i	i	-8	i	nt
COc1ccc(C2c3ccc(O)cc3Oc3ncn(CCN4CCOCC4)c(=N)c32)cc1OC (centres undefined)	i	i	i	-10	i	1.3
